According to ChEMBL document CHEMBL2046390, “Carnosine analogues containing NO-donor substructures: synthesis, physico-chemical characterization and preliminary pharmacological profile” (Eur J Med Chem, 2012):
Calls of active or inactive are those of the source. The calls are words filed in the database; no cut-off is given here.

Key:
[1] = system: Thoracic aorta; test: Vasodilator activity in Wistar rat endothelium-denuded thoracic aorta assessed as inhibition of L-phenylephrine-induced contraction in presence of ODQ; type: functional, tissue-based
In short: (§1)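 Rat aortic strips equilibrated 90 min, then contracted with 1 μM L-phenylephrine. Cumulative concentration-response curves were run at the plateau, with isometric recording. EC50 is the concentration giving 50% relaxation, mean of at least 5 determinations. ODQ 1 μM was added 5 min before contraction in a separate series.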

[2] = system: Thoracic aorta; test: Vasodilator activity in Wistar rat endothelium-denuded thoracic aorta assessed as inhibition of L-phenylephrine-induced contraction; type: functional, tissue-based; in short: as §1
[3] = Antioxidant activity against CuSO4-induced LDL oxidation assessed as delta-lag time at 100 uM by spectrophotometric analysis; type: functional
In short: (§2)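 Human LDL isolated by ultracentrifugation (density 1.019-1.063 g/mL), EDTA removed by desalting, diluted in 10 mM phosphate buffer pH 7.4 to 50 μg protein/mL; compound 100 μM final. Oxidation started with 2.5 μM CuSO4 at 37 °C; conjugated dienes followed at 234 nm. Lag phase versus control; propagation rate from ΔA234 over time using ε234 = 29500 M-1 cm-1.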

[4] = Lipophilicity, log D of the compound at pH 7.4 by shake-flask method; type: physicochemical; details: buffer
In short: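 Shake-flask partition between n-octanol and phosphate buffer pH 7.4 (ionic strength 0.15 M KCl), phases presaturated 4 h. Compound about 0.1 mM in the aqueous phase; shaken about 20 min, centrifuged, aqueous concentration read by UV at 230 nm. At least 6 determinations per compound.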

[5] = Antioxidant activity assessed as (E)-4-hydroxy-trans-2,3-nonenal scavenging activity in phosphate buffer at pH 7.4 at 1 mM after 24 hrs by reverse-phase HPLC analysis relative to control; type: functional
In short: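 HNE 50 μM incubated with compound 1 mM in 1 mM phosphate buffer pH 7.4 at 37 °C for up to 24 h. Remaining HNE measured directly by reverse-phase HPLC. Scavenging % = 100 − (HNE left with scavenger / HNE left in control × 100).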

[6] = Binding affinity to Cu2+ assessed as formation of compound-cu2+ complex formation by pH-metric technique; type: physicochemical
In short: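 Compound and CuCl2, equimolar at 1 mM in water, acidified to pH 1.8 with 0.5 N HCl, then titrated with 0.5 N KOH to pH 12.2. Run under nitrogen at 25.0 ± 0.1 °C, ionic strength 0.15 M KCl, at least three titrations. Formation constants fitted from pH-metric data.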

[7] = Antioxidant activity against CuSO4-induced LDL oxidation measured per mg of LDL product assessed as propagation rate of the oxidation at 100 uM by spectrophotometric analysis; type: functional; in short: as §2
[8] = system: Serum; test: Metabolic stability of the compound in human serum at 0.5 mM after 3 hrs by RP-HPLC analysis; type: ADME, cell-free; details: 500 µM
In short: (§3)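 A 10 mM aqueous stock was added to human serum preheated to 37 °C, giving 0.5 mM final, then incubated at 37 ± 0.5 °C. Aliquots were deproteinized with acetonitrile/0.1% TFA, centrifuged, filtered and analysed by RP-HPLC on C18 with diode-array detection, using methanol/20 mM sodium acetate pH 4.5–5 mM SDS mobile phase.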

[9] = Half life in human serum at 0.5 mM by RP-HPLC analysis; type: ADME, cell-free; in short: as §3
[10] = system: Rattus norvegicus; test: Reduction of ischemia-reperfusion-induced TNFalpha level increase in Wistar rat serum at 1 g/kg, iv by ELISA; type: functional, organism-based
In short: (§4)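 Male Wistar rats, 210–230 g, anaesthetised with Zoletil and kept at 37 °C, underwent 30 min carotid occlusion then 24 h reperfusion; n = 5 per group. Compounds in 5% DMSO given i.v. at reperfusion onset and again after 6 h. Infarct volume from 2-mm coronal brain slices stained with 2% TTC, 37 °C, 30 min. Serum TNF-α by ELISA (pg/mL); means ± SEM.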

[11] = system: Rattus norvegicus; test: Protection against hypoxia-induced brain damage in Wistar rat ischemia-reperfusion injury model assessed as reduction of cerebral infarct volume at 1 g/kg, iv administered at beginning of reperfusion and again after 6 hrs measured 24 hrs after reperfusion; type: functional, organism-based; in short: as §4
[12] = system: Thoracic aorta; test: Vasodilator activity in Wistar rat endothelium-denuded thoracic aorta assessed as inhibition of L-phenylephrine-induced contraction at 1 mM; type: functional; in short: as §1
[13] = system: Rattus norvegicus; test: Reduction of ischemia-reperfusion-induced TNFalpha level increase in Wistar rat serum at 500 mg/kg, iv by ELISA; type: functional, organism-based; design: dose 500 mg/kg; in short: as §4
[14] = system: Rattus norvegicus; test: Protection against hypoxia-induced brain damage in Wistar rat ischemia-reperfusion injury model assessed as reduction of cerebral infarct volume at 500 mg/kg, iv administered at beginning of reperfusion and again after 6 hrs measured 24 hrs after reperfusion; type: functional, organism-based; design: dose 500 mg/kg; in short: as §4

Row | EC50 [2] [µM] | logD [4] | Activity [6] | Stability [8] | half-life at 500 µM [9] [min] | SMILES | Activity [1] | Activity [2] | TIME [3] [h] | Activity [5] [%] | Activity [7] [nmol/min] | Activity [10] | Activity [11] | inhibition at 1000 µM [12] [%] | Activity [13] | Activity [14]
1 | 169 | -2.33 | Active | Stable |  | NCCC(=O)N[C@@H](Cc1c[nH]cn1)C(=O)NC[C@@H](CO[N+](=O)[O-])O[N+](=O)[O-] | inactive | Dose-dependent effect | 1.25 | 67.2 | 5.8 |  |  |  |  | 
2 |  |  |  |  | 5 | NCCC(=O)N[C@@H](Cc1cnc[nH]1)C(=O)O [CARNOSINE] |  |  |  |  |  |  |  |  |  | 
3 |  |  |  |  |  | NCCC(=O)N[C@@H](Cc1c[nH]cn1)C(=O)O |  | Dose-dependent effect |  |  |  | inactive | Active |  |  | 
4 |  | -2.43 | Active | Stable |  | NCCC(=O)N[C@@H](Cc1c[nH]cn1)C(=O)NCCCO[N+](=O)[O-] | inactive | Dose-dependent effect | 1.5 | 75.4 | 3.9 |  |  | 46 |  | 
5 | 70 | -2.19 | Active | Stable |  | NCCC(=O)N[C@@H](Cc1c[nH]cn1)C(=O)NC[C@H](CO[N+](=O)[O-])O[N+](=O)[O-] | inactive | Dose-dependent effect | 1.47 | 77.6 | 5.8 |  |  |  | Active | Active
6 | 3 | -1.01 |  | Stable |  | NCCC(=O)N[C@@H](Cc1c[nH]cn1)C(=O)NCc1ccc(OCCCO[N+](=O)[O-])cc1 | inactive | Dose-dependent effect | 1.17 | 74.3 | 6.3 |  |  |  |  | 
7 |  |  |  | Stable |  | CCCNC(=O)[C@H](Cc1c[nH]cn1)NC(=O)CCN |  |  |  |  |  |  |  |  | inactive | Active
8 |  | -1.15 |  | Stable |  | CCCOc1ccc(CNC(=O)[C@H](Cc2c[nH]cn2)NC(=O)CCN)cc1 |  |  | 1.07 | 73.3 | 9.5 |  |  |  |  | 
